Data published in ChEMBL document CHEMBL4152233, “Design, synthesis and anthelmintic activity of 7-keto-sempervirol analogues” (Eur J Med Chem, 2018).
Activity calls are given as the source filed them.

Legend:
Schistosoma mansoni [1] = experiment: Antischistosomal activity against schistosomula of Schistosoma mansoni assessed as effect on parasite motility by throughput high content image analysis; format: functional, organism-based
Procedure, shortened: (§1)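 Puerto Rican (NMRI) strain cercariae were mechanically transformed to schistosomula. About 120 larvae were co-cultured with compound for 72 hr at 37 °C, 5% CO2, at 0.625% DMSO final. Controls were DMSO and auranofin. Motility and phenotype were scored by automated image analysis, with a hit threshold of ≤-0.15 (phenotype) and ≤-0.35 (motility) in ≥70% of larvae. Runs were in duplicate, and IC50 was estimated from dose-response curves.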

[2] = Cytotoxicity against MDBK cells after 24 hrs by MTT assay; format: cell-based, Bos taurus; conditions: cattle
Procedure, shortened: (§2)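 Cells were grown to about 80% confluence (HepG2 in BME, MDBK in EMEM, each with 10% FBS). They were seeded at 2.5 x10^4 per well and rested 24 hr, then exposed 24 hr to compound at 100–0.01 µM (1.25% DMSO). Controls were DMSO and 1% Triton X-100. Viability was read by MTT, and CC50 came from dose-response curves run in triplicate.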

[3] = Cytotoxicity against human HepG2 cells after 24 hrs by MTT assay; format: cell-based; procedure, shortened: as §2
Schistosoma mansoni [4] = experiment: Antischistosomal activity against schistosomula of Schistosoma mansoni assessed as effect on parasite phenotype by throughput high content image analysis; format: functional, organism-based; procedure, shortened: as §1
Schistosoma mansoni [5] = experiment: Antischistosomal activity against schistosomula of Schistosoma mansoni at 25 uM by throughput high content image analysis; format: functional, organism-based; procedure, shortened: as §1
Schistosoma mansoni [6] = experiment: Antischistosomal activity against adult stage of Schistosoma mansoni assessed as effect on parasite motility after 72 hrs by microscopic method; format: functional, organism-based
Procedure, shortened: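 Mice were infected percutaneously with 200 cercariae, and adults were recovered by portal perfusion at seven weeks. Three worm pairs per well in modified DMEM with 10% FCS were given compound at 50, 25, 12.5 and 6.25 µM final (0.3% DMSO) for 72 hr at 37 °C, 5% CO2. Controls were DMSO and auranofin. Worms were scored manually by microscopy at 24, 48 and 72 hr. Experiments were run in duplicate.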

[7] = Selectivity index, ratio of IC50 for human HepG2 cells to IC50 for antischistosomal activity against schistosomula of Schistosoma mansoni assessed as effect on parasite motility; format: toxicity; conditions: read-out: Ratio IC50
Procedure, shortened: (§3)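 Selectivity index was calculated as the CC50 from the HepG2 or MDBK MTT assay divided by the schistosomula phenotype or motility IC50 from the 72 hr image-based screen.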

[8] = Selectivity index, ratio of IC50 for human HepG2 cells to IC50 for antischistosomal activity against schistosomula of Schistosoma mansoni assessed as effect on parasite phenotype; format: toxicity; conditions: read-out: Ratio IC50; procedure, shortened: as §3
Fasciola hepatica [9] = experiment: Antifasciola activity against adult stage of Fasciola hepatica Italian assessed as effect on parasite motility after 72 hrs; format: functional, organism-based
[10] = Selectivity index, ratio of IC50 for human HepG2 cells to IC50 for newly excysted juveline stage of Fasciola hepatica Italian assessed as effect on parasite phenotype; format: toxicity; conditions: read-out: Ratio IC50
Procedure, shortened: (§4)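 Selectivity index was calculated as the CC50 from the HepG2 or MDBK MTT assay divided by the F. hepatica NEJ phenotype or motility IC50 from the 72 hr manual scoring assay.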

[11] = Selectivity index, ratio of IC50 for MDBK cells to IC50 for newly excysted juveline stage of Fasciola hepatica Italian assessed as effect on parasite motility; format: toxicity; conditions: cattle, read-out: Ratio IC50; procedure, shortened: as §4
Fasciola hepatica [12] = experiment: Antifasciola activity against newly excysted juveline stage of Fasciola hepatica Italian assessed as effect on parasite motility after 72 hrs; format: functional, organism-based
Procedure, shortened: (§5)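 NEJs came from Italian-strain metacercariae, excysted either by pepsin/HCl or by needle rupture, then 1 hr in sodium tauroglycocholate. They were plated at 25 per well in RPMI-1640 with 1% FCS. Screening was at 25 and 12.5 µM, then titration from 10 to 0.625 µM (0.16% DMSO). Controls were DMSO and 10 µM triclabendazole. Motility and phenotype were scored at 72 hr, with IC50 from dose-response curves.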

[13] = Selectivity index, ratio of IC50 for MDBK cells to IC50 for antischistosomal activity against schistosomula of Schistosoma mansoni assessed as effect on parasite phenotype; format: toxicity; conditions: cattle, read-out: Ratio IC50; procedure, shortened: as §3
[14] = Selectivity index, ratio of IC50 for MDBK cells to IC50 for newly excysted juveline stage of Fasciola hepatica Italian assessed as effect on parasite phenotype; format: toxicity; conditions: cattle, read-out: Ratio IC50; procedure, shortened: as §4
[15] = Selectivity index, ratio of IC50 for human HepG2 cells to IC50 for newly excysted juveline stage of Fasciola hepatica Italian assessed as effect on parasite motility; format: toxicity; conditions: read-out: Ratio IC50; procedure, shortened: as §4
Fasciola hepatica [16] = experiment: Antifasciola activity against newly excysted juveline stage of Fasciola hepatica Italian assessed as effect on parasite phenotype after 72 hrs; format: functional, organism-based; procedure, shortened: as §5
Fasciola hepatica [17] = experiment: Antifasciola activity against immature stage of Fasciola hepatica Italian assessed as effect on parasite motility after 72 hrs; format: functional, organism-based
[18] = Selectivity index, ratio of IC50 for MDBK cells to IC50 for antischistosomal activity against schistosomula of Schistosoma mansoni assessed as effect on parasite motility; format: toxicity; conditions: cattle, read-out: Ratio IC50; procedure, shortened: as §3

Row | Compound | IC50 (Schistosoma mansoni [1]) | IC50 (Schistosoma mansoni [4]) | CC50 at 24 h [2] | CC50 at 24 h [3] | also measured
1 | CC1=C(C(O)Cc2ccc(C(C)(C)C)cc2)C(C)(C)CCC1 (centres undefined) | 25.6 µM | 40.2 µM | > 100 µM | > 100 µM | –
2 | COc1ccc2c(c1)[C@@]1(C)CCCC(C)(C)[C@@H]1CC2 (relative stereo) | 26.6 µM | 44.1 µM | > 100 µM | > 100 µM | –
3 | COc1ccc2c(c1)[C@@]1(C)CCCC(C)(C)[C@H]1C(=O)C2=O (relative stereo) | 26.5 µM | 43.7 µM | > 100 µM | > 100 µM | –
4 | COc1cccc(CC/C=C(\C)CCC=C(C)C)c1 | 27.1 µM | 43.9 µM | > 100 µM | > 100 µM | –
5 | COc1ccc(CC/C=C(\C)CCC=C(C)C)cc1 | 40.1 µM | 39.4 µM | > 100 µM | > 100 µM | –
6 | CC1=C(C(=O)Cc2ccccc2)C(C)(C)CCC1 | 26 µM | 43.8 µM | > 100 µM | > 100 µM | –
7 | CC1=C(C(O)Cc2ccc(C(C)C)cc2)C(C)(C)CCC1 (centres undefined) | 27.3 µM | 39.9 µM | > 100 µM | > 100 µM | –
8 | COc1ccc2c(c1)CC[C@H]1C(C)(C)CCC[C@]21C (relative stereo) | 27.9 µM | 43.4 µM | > 100 µM | 89 µM | selectivity ratio [7]: 3.3; selectivity ratio [8]: 2.1
9 | CC(C)=CCC/C(C)=C/CCc1ccccc1 | 43.8 µM | 43.8 µM | > 100 µM | > 100 µM | –
10 | COc1cccc(CC(=O)C2=C(C)CCCC2(C)C)c1 | 28.1 µM | 41.4 µM | > 100 µM | > 100 µM | –
11 | CC(C)c1cc2c(cc1O)C(=O)C[C@H]1C(C)(C)CCC[C@]21C | 26.2 µM | 21.9 µM | 63.8 µM | 80 µM | selectivity ratio [10]: 4.8; selectivity ratio [11]: 4.9; IC50 (Fasciola hepatica [12]): 13.1 µM; selectivity ratio [13]: 2.9; selectivity ratio [14]: 3.8; selectivity ratio [15]: 6.1; selectivity ratio [7]: 3.1; selectivity ratio [8]: 3.7; IC50 (Fasciola hepatica [16]): 16.8 µM; selectivity ratio [18]: 2.4
12 | COc1cc(CC(=O)C2=C(C)CCCC2(C)C)cc(OC)c1OC | 27.2 µM | 43.7 µM | > 100 µM | > 100 µM | –
13 | COc1ccc(CC(O)C2=C(C)CCCC2(C)C)cc1 (centres undefined) | 26.4 µM | 42.5 µM | > 100 µM | > 100 µM | –
14 | COc1cc(CC(O)C2=C(C)CCCC2(C)C)cc(OC)c1OC (centres undefined) | 43.6 µM | 43.8 µM | > 100 µM | > 100 µM | –

Stronger by IC50 (Schistosoma mansoni [1]), values ahead:

Row | IC50 (Schistosoma mansoni [1]) | IC50 (Schistosoma mansoni [4]) | Compound | CC50 at 24 h [2] | CC50 at 24 h [3] | also measured
15 | 18.9 µM | 28 µM | CC1=C(C(=O)Cc2ccc(C(C)(C)C)cc2)C(C)(C)CCC1 | > 100 µM | > 100 µM | –
16 | 13 µM | 25 µM | CC1(C)CCC[C@]2(C)c3ccccc3C(=O)C(=O)[C@H]12 (relative stereo) | > 100 µM | > 100 µM | Activity (Schistosoma mansoni [5]): Active; IC50 (Schistosoma mansoni [6]): > 50 µM
17 | 6.4 µM | 22.9 µM | COc1ccc2c(c1)C(=O)C(=O)[C@@H]1C(C)(C)CCC[C@]21C (relative stereo) | > 100 µM | 84.9 µM | Activity (Schistosoma mansoni [5]): Active; IC50 (Schistosoma mansoni [6]): > 50 µM; selectivity ratio [7]: 13.2; selectivity ratio [8]: 3.7
18 | 23.5 µM | 39.9 µM | COc1cccc(CC(O)C2=C(C)CCCC2(C)C)c1 (centres undefined) | > 100 µM | > 100 µM | –
19 | 14.7 µM | 39.5 µM | CC1(C)CCC[C@]2(C)c3ccccc3C(=O)C[C@@H]12 (relative stereo) | > 100 µM | 84.2 µM | selectivity ratio [7]: 5.7; selectivity ratio [8]: 2.1
20 | 17.6 µM | 28.6 µM | COc1ccc2c(c1)C(=O)C[C@H]1C(C)(C)CCC[C@]21C (relative stereo) | > 100 µM | > 100 µM | –
21 | 18.2 µM | 25.4 µM | CC1=C(C(=O)Cc2ccc(C(C)C)cc2)C(C)(C)CCC1 | > 100 µM | 71.7 µM | Activity (Schistosoma mansoni [5]): Active; IC50 (Schistosoma mansoni [6]): > 50 µM; selectivity ratio [7]: 3.9; selectivity ratio [8]: 2.8
22 | 10.3 µM | 14.2 µM | COc1ccc2c(c1)[C@@]1(C)CCCC(C)(C)[C@@H]1CC2=O (relative stereo) | 70.6 µM | 33.1 µM | IC50 (Fasciola hepatica [9]): 39.9 µM; selectivity ratio [10]: 3.3; selectivity ratio [11]: 8.3; Activity (Schistosoma mansoni [5]): Active; IC50 (Fasciola hepatica [12]): 8.4 µM; selectivity ratio [13]: 5; IC50 (Schistosoma mansoni [6]): > 50 µM; selectivity ratio [14]: 7.1; selectivity ratio [15]: 3.9; selectivity ratio [7]: 3.2; selectivity ratio [8]: 2.3; IC50 (Fasciola hepatica [16]): 9.9 µM; IC50 (Fasciola hepatica [17]): 14.6 µM; selectivity ratio [18]: 6.9
23 | 21.5 µM | 43.6 µM | CC1=C(C(O)Cc2ccccc2)C(C)(C)CCC1 (centres undefined) | > 100 µM | > 100 µM | –
24 | 19.1 µM | 25.3 µM | COc1ccc(CC(=O)C2=C(C)CCCC2(C)C)cc1 | 91.1 µM | > 100 µM | Activity (Schistosoma mansoni [5]): Active; selectivity ratio [13]: 3.6; IC50 (Schistosoma mansoni [6]): > 50 µM; selectivity ratio [18]: 4.8
25 | 21.9 µM | 28 µM | CC1(C)CCC[C@]2(C)c3ccc(O)cc3C(=O)C[C@@H]12 (relative stereo) | > 100 µM | 65.1 µM | selectivity ratio [7]: 3; selectivity ratio [8]: 2.3
